# Assays:
# [1] = biological target: Telomerase reverse transcriptase (Homo sapiens, UniProt O14746); assay: Inhibition of telomerase in human SW1116 cells after 24 hrs by TRAP-PCR-ELISA assay; format: cell-based, SW 1116
# In short: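 Cells kept in DMEM with 10% FBS, streptomycin and penicillin at 37 °C, 5% CO2. Lysed in RIPA on ice for 30 min, supernatant cleared at 12,000g. Extract used in a TRAP kit, 35 PCR cycles, ELISA read at 490 nm. Mean ± SD.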
# [2] = Antiproliferative activity against human SW1116 cells after 48 hrs by MTT assay; format: functional, cell-based; details: SW 1116, 48 h
# In short: (§1)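 1×10^4 cells/well seeded and held 24 h at 37 °C, 5% CO2. Viability read after 48 h by MTT (4 h, 37 °C), DMSO solubilization, A570. Three independent experiments, mean ± SD.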
# [3] = system: HeLa; assay: Antiproliferative activity against human HeLa cells after 48 hrs by MTT assay; format: functional, cell-based; in short: as §1
# [4] = system: BGC-823; assay: Antiproliferative activity against human BGC823 cells after 48 hrs by MTT assay; format: functional, cell-based; details: BGC-823, 48 h; in short: as §1
# [5] = system: HepG2; assay: Antiproliferative activity against human HepG2 cells after 48 hrs by MTT assay; format: functional, cell-based; details: HepG2, 48 h; in short: as §1
# Telomerase reverse transcriptase, sequence (O14746 whole entry): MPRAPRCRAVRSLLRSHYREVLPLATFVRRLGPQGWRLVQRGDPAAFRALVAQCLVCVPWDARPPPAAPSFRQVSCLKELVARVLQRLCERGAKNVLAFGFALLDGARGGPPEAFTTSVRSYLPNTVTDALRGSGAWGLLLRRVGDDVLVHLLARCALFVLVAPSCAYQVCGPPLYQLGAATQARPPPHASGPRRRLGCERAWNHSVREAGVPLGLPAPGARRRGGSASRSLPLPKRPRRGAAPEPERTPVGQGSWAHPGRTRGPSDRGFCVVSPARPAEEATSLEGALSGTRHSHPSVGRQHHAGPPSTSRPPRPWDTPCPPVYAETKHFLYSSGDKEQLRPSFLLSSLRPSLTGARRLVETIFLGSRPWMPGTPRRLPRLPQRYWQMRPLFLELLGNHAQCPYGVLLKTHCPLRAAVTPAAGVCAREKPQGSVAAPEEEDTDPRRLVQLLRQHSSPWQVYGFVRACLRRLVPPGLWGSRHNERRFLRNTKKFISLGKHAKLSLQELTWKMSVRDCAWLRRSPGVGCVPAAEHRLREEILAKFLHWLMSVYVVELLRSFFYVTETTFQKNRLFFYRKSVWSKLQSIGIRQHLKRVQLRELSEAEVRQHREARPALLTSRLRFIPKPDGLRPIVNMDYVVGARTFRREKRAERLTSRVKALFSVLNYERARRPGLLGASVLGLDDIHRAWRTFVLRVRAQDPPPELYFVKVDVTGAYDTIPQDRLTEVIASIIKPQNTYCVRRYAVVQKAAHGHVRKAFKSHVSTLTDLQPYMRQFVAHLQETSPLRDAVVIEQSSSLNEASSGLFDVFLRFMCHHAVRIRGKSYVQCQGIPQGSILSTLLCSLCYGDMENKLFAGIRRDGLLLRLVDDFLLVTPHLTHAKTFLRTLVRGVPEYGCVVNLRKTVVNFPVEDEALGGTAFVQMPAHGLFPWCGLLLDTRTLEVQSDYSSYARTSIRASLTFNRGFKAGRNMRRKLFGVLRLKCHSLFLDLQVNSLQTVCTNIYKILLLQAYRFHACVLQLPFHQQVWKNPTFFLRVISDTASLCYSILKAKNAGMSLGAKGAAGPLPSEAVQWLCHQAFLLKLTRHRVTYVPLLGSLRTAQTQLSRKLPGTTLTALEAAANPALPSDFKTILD
smiles,measurement,setting,value
Cc1ccccc1CSc1nnc(-c2ccc3c(c2)OCCO3)o1,IC50,[1],1.27 µM
same,IC50,[2],23.9 µM
same,IC50,[3],19 µM
same,IC50,[4],22.6 µM
same,IC50,[5],22 µM
Fc1ccc(CSc2nnc(-c3ccc4c(c3)OCCO4)o2)c(F)c1,IC50,[1],2.44 µM
same,IC50,[2],29.6 µM
same,IC50,[3],41.7 µM
same,IC50,[4],30.3 µM
same,IC50,[5],38.7 µM
Clc1ccccc1CSc1nnc(-c2ccc3c(c2)OCCO3)o1,IC50,[1],5.89 µM
same,IC50,[2],29.5 µM
same,IC50,[3],36.8 µM
same,IC50,[4],22.5 µM
same,IC50,[5],22.6 µM
Clc1cccc(CSc2nnc(-c3ccc4c(c3)OCCO4)o2)c1,IC50,[1],2.34 µM
same,IC50,[2],25.2 µM
same,IC50,[3],31.8 µM
same,IC50,[4],26.9 µM
same,IC50,[5],33.4 µM
Fc1ccc(CSc2nnc(-c3ccc4c(c3)OCCO4)o2)cc1,IC50,[1],3.67 µM
same,IC50,[2],21.6 µM
same,IC50,[3],41.2 µM
same,IC50,[4],28.7 µM
same,IC50,[5],38 µM
O=[N+]([O-])c1ccccc1CSc1nnc(-c2ccc3c(c2)OCCO3)o1,IC50,[1],12.1 µM
same,IC50,[2],20.8 µM
same,IC50,[3],32.7 µM
same,IC50,[4],23.3 µM
same,IC50,[5],38.1 µM
Brc1ccc(CSc2nnc(-c3ccc4c(c3)OCCO4)o2)cc1,IC50,[1],1.66 µM
same,IC50,[2],24.5 µM
same,IC50,[3],23.6 µM
same,IC50,[4],22.2 µM
same,IC50,[5],8.54 µM
Cc1cccc(CSc2nnc(-c3ccc4c(c3)OCCO4)o2)c1,IC50,[1],3.26 µM
same,IC50,[2],27.2 µM
same,IC50,[3],32.8 µM
same,IC50,[4],31.2 µM
same,IC50,[5],33.4 µM
Cc1ccc(CSc2nnc(-c3ccc4c(c3)OCCO4)o2)cc1,IC50,[1],5.04 µM
same,IC50,[2],32.5 µM
same,IC50,[3],45.4 µM
same,IC50,[4],31.6 µM
same,IC50,[5],41.9 µM
Ic1ccc(CSc2nnc(-c3ccc4c(c3)OCCO4)o2)cc1,IC50,[1],3.66 µM
same,IC50,[2],29.2 µM
same,IC50,[3],31.1 µM
same,IC50,[4],22.7 µM
same,IC50,[5],31.2 µM
Fc1cccc(F)c1CSc1nnc(-c2ccc3c(c2)OCCO3)o1,IC50,[1],15.8 µM
same,IC50,[2],36.3 µM
same,IC50,[3],43.2 µM
same,IC50,[4],36.1 µM
same,IC50,[5],41.6 µM
O=[N+]([O-])c1ccc(CSc2nnc(-c3ccc4c(c3)OCCO4)o2)cc1,IC50,[1],2.71 µM
same,IC50,[2],14.6 µM
same,IC50,[3],27.5 µM
same,IC50,[4],23 µM
same,IC50,[5],35.4 µM
c1ccc(CSc2nnc(-c3ccc4c(c3)OCCO4)o2)cc1,IC50,[1],8.21 µM
same,IC50,[2],31.5 µM
same,IC50,[3],40.3 µM
same,IC50,[4],33.6 µM
same,IC50,[5],32.1 µM
Fc1ccccc1CSc1nnc(-c2ccc3c(c2)OCCO3)o1,IC50,[1],2.93 µM
same,IC50,[2],21.9 µM
same,IC50,[3],41.6 µM
same,IC50,[4],28.9 µM
same,IC50,[5],24 µM
O=c1[nH]cc(F)c(=O)[nH]1 [FLUOROURACIL],IC50,[2],95.2 µM
same,IC50,[3],110 µM
same,IC50,[4],100 µM
Brc1cccc(CSc2nnc(-c3ccc4c(c3)OCCO4)o2)c1,IC50,[1],2.45 µM
same,IC50,[2],20.1 µM
same,IC50,[3],25.9 µM
same,IC50,[4],20.6 µM
same,IC50,[5],24.9 µM
Brc1ccccc1CSc1nnc(-c2ccc3c(c2)OCCO3)o1,IC50,[1],2.02 µM
same,IC50,[2],14.1 µM
same,IC50,[3],22.4 µM
same,IC50,[4],21.2 µM
same,IC50,[5],19.9 µM
O=[N+]([O-])c1cccc(CSc2nnc(-c3ccc4c(c3)OCCO4)o2)c1,IC50,[1],4.65 µM
same,IC50,[2],30.1 µM
same,IC50,[3],35.6 µM
same,IC50,[4],23.7 µM
same,IC50,[5],38.3 µM
Ic1ccccc1CSc1nnc(-c2ccc3c(c2)OCCO3)o1,IC50,[1],1.83 µM
same,IC50,[2],12.2 µM
same,IC50,[3],20 µM
same,IC50,[4],18.9 µM
same,IC50,[5],7.21 µM
Clc1ccc(CSc2nnc(-c3ccc4c(c3)OCCO4)o2)cc1,IC50,[1],2.91 µM
same,IC50,[2],28.4 µM
same,IC50,[3],28.5 µM
same,IC50,[4],22.6 µM
same,IC50,[5],28.8 µM
